We go through 16 compounds from ChEMBL document CHEMBL3875201, “Synthesis and in vitro antiviral evaluation of 4-substituted 3,4-dihydropyrimidinones” (Bioorg Med Chem Lett, 2017).

In general, EC50 refers to the concentration that produces a half-maximal response. Usually CC50 stands for the concentration giving 50% cytotoxicity.

A value given as a limit tells only on which side of the number the result lay.

A short description of data set [1]: Cytotoxicity against human HeLa cells assessed as alterations in cell morphology by microscopic analysis. Type of data set: toxicity, cell-based. The method, boiled down: (§1)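 Compound added to subconfluent cell monolayers in 96-well plates together with virus (CPE reduction assay format); after 3–5 days incubation, cultures inspected by microscopy. MCC taken as compound concentration producing minimal alterations in cell morphology.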

Data set [2] is described as follows: Cytotoxicity against HEL cells assessed as alterations in cell morphology by microscopic analysis. Type of data set: toxicity, cell-based. The settings on record: human. The method, boiled down:
as §1

A short description of data set [3]: Cytotoxicity against MDCK cells assessed as alterations in cell morphology by microscopic analysis. Type of data set: toxicity, cell-based, Canis lupus familiaris. The settings on record: dog. The procedure, abridged:
as §1

The test system of data set [4] is Mammalian orthoreovirus 1. The data set can be described thus: Antiviral activity against Reovirus-1 infected in African green monkey Vero cells assessed as protection against virus-induced cytopathic effect measured after 3 to 5 days by microscopic analysis. The settings on record: Mammalian orthoreovirus 1, Vero. Type of data set: functional, cell-based. (In general: Damage to the host cells serves as the signal in cytopathic effect assays.)

The test system of data set [5] is Human respirovirus 3. The data set can be described thus: Antiviral activity against Para-influenza-3 virus infected in African green monkey Vero cells assessed as protection against virus-induced cytopathic effect measured after 3 to 5 days by microscopic analysis. Type of data set: functional, cell-based. The following applies: Human respirovirus 3, Vero.
Data set [6] deals with Yellow fever virus. Nature of the data set: Antiviral activity against Yellow fever virus infected in African green monkey Vero cells assessed as protection against virus-induced cytopathic effect measured after 3 to 5 days by microscopic analysis. Type of data set: functional, cell-based.
A short description of data set [7]: Cytotoxicity against cat CRFK cells assessed as by MTS cell viability assay. Type of data set: toxicity, cell-based, Felis catus. On the technique in general: Tetrazolium dyes change colour on reduction, which living cells bring about.
Data set [8] relates to Punta Toro virus. Nature of the data set: Antiviral activity against Punta Toro virus infected in African green monkey Vero cells assessed as protection against virus-induced cytopathic effect measured after 3 to 5 days by microscopic analysis. Type of data set: functional, cell-based.
Data set [9] relates to Coxsackievirus B4. Nature of the data set: Antiviral activity against Coxsackie virus B4 infected in African green monkey Vero cells assessed as protection against virus-induced cytopathic effect measured after 3 to 5 days by microscopic analysis. Type of data set: functional, cell-based. The following applies: Enterovirus B.
The test system of data set [10] is Human alphaherpesvirus 3. The data set can be described thus: Antiviral activity against Varicella zoster virus infected in HEL cells assessed as protection against virus-induced cytopathic effect at 100 uM measured after 3 to 5 days by microscopic analysis. Type of data set: functional, cell-based. The settings on record: Human alphaherpesvirus 3, HEL. The method, boiled down: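 HEL fibroblasts, subconfluent, were exposed to compound plus virus together. After 3–5 days CPE was scored microscopically as protection against virus-induced cell damage. EC50 is the concentration giving 50% protection; MCC is the concentration causing minimal morphology change by microscopy.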

Data set [11] in a line: Cytotoxicity against African green monkey Vero cells assessed as alterations in cell morphology by microscopic analysis. Type of data set: toxicity, cell-based. The settings on record: chlorocebus sabaeus. The procedure, abridged: as §1
Data set [12] has as its system Sindbis virus. The data set can be described thus: Antiviral activity against Sindbis virus infected in African green monkey Vero cells assessed as protection against virus-induced cytopathic effect measured after 3 to 5 days by microscopic analysis. Type of data set: functional, cell-based.
The nature of data set [13]: Cytotoxicity against human MT4 cells by MTS cell viability assay. Type of data set: toxicity, cell-based.
In data set [14] the test system is Punta Toro virus. Nature of the data set: Potency index, ratio of Dextran sulphate EC50 to test compound EC50 for Punta Toro virus infected in African green monkey Vero cells. Type of data set: functional.
The test system of data set [15] is Rift Valley fever virus. Nature of the data set: Antiviral activity against RVFV MP-12 infected in African green monkey Vero cells assessed as protection against virus-induced cytopathic effect at 100 uM measured after 3 to 5 days by microscopic analysis. Type of data set: functional.
The nature of data set [16]: Selectivity index, ratio of MCC for African green monkey Vero cells to EC50 for Punta Toro virus infected in African green monkey Vero cells. Type of data set: toxicity, cell-based.
The test system of data set [17] is Punta Toro virus. The data set can be described thus: Potency index, ratio of mycophenolic acid EC50 to test compound EC50 for Punta Toro virus infected in African green monkey Vero cells. Type of data set: functional.
The test system of data set [18] is Punta Toro virus. The data set can be described thus: Antiviral activity against Punta Toro virus infected in African green monkey Vero cells assessed as protection against virus-induced cytopathic effect at 20 uM measured after 3 to 5 days by microscopic analysis. Type of data set: functional.
Data set [19] concerns Punta Toro virus. Nature of the data set: Potency index, ratio of ribavirin EC50 to test compound EC50 for Punta Toro virus infected in African green monkey Vero cells. Type of data set: functional.

With `CCOC(=O)C1=C(C)NC(=O)NC1c1ccc(Br)cc1` (centres undefined), the MCC in [1], in data set [2] and in [3] was more than 100 µM each time.

Take `CCOC(=O)C1=C(C)NC(=O)NC1c1ccccc1` (centres undefined): the MCC in data set [1] and in [3] was more than 100 µM throughout. In addition, the EC50 in data set [4] and in data set [5] was more than 100 µM in each case.

For the compound `CCOC(=O)C1=C(C)NC(=O)NC1/C=C/c1ccccc1` (centres undefined), the EC50 in [6] was more than 100 µM; in [8], more than 100 µM; in data set [4], more than 100 µM; in data set [9], more than 100 µM; in data set [10] it was 57 µM; in data set [12], more than 100 µM. Besides, the EC50 in data set [5] is more than 100 µM. Further, the CC50 in data set [7] was more than 100 µM; in [13] it was more than 125 µM. The MCC in [1] was not below 100 µM; in data set [2], not below 100 µM; in data set [3], more than 100 µM; in data set [11], 100 µM.

As for `CCOC(=O)C1=C(C)NC(=O)NC1C` (centres undefined), the EC50 in [6], in data set [8], in data set [4], in [9], in data set [12] and in data set [5] was more than 100 µM throughout. Also, the CC50 was more than 100 µM in data set [7] and more than 125 µM in [13]. The MCC in data set [1], in data set [2], in data set [3] and in data set [11] was more than 100 µM in each case.

With `NC(=O)c1ncn([C@@H]2O[C@H](CO)[C@@H](O)[C@H]2O)n1` [RIBAVIRIN], the EC50 is 50 µM in [8]; more than 250 µM in data set [4]; more than 250 µM in data set [9]; more than 250 µM in data set [12]; 112 µM in [5]. The MCC in data set [11] is more than 250 µM.

Take `CCOC(=O)C1=C(C)NC(=O)NC1c1ccccc1Cl` (centres undefined): the EC50 in data set [6], in data set [8], in data set [4], in data set [9], in data set [12] and in data set [5] was more than 100 µM in each case. Besides, the CC50 in [7] was more than 100 µM; in [13], 96 µM. Moreover, the MCC in data set [1], in [2], in [3] and in data set [11] was more than 100 µM each time.

Turning to `CCCCCCCCCCCC1NC(=O)NC(C)=C1C(=O)OCC` (centres undefined), the 50% effective concentration (EC50) in data set [6] is more than 100 µM; in data set [8], 3 µM; in data set [4], more than 100 µM; in data set [9], more than 100 µM; in data set [12], more than 100 µM; in data set [5] it was more than 100 µM. Besides, the CC50 in [7] was more than 100 µM; in data set [13], 50 µM. Further, the entries for the “Ratio EC50” value in data set [14], in data set [17] and in [19] were 7, 7 and 17, respectively. In addition, the values for the Activity result in [8], in data set [15] and in data set [18] were “Dose-dependent effect”, 40 - 50% and 81%, respectively. For the same compound, the MCC was more than 100 µM in data set [1], 100 µM in [2], more than 100 µM in data set [3] and not below 100 µM in data set [11]. In data set [16], the “Selectivity Index” value is reported as “>= 33”.

Consider `CCOC(=O)C1=C(C)NC(=O)NC1c1ccc(O)cc1` (centres undefined), for which the EC50 in [6], in data set [8], in data set [4], in data set [9], in data set [12] and in data set [5] was more than 100 µM in each case. Also, the CC50 in data set [7] is more than 100 µM; in data set [13], more than 125 µM. Further, the MCC in [1], in data set [2], in data set [3] and in data set [11] was more than 100 µM in each case.

For `CCOC(=O)C1C2NC(=O)NC1(C)Oc1ccccc12` (centres undefined), the EC50 in [6], in [8], in [4], in data set [9], in data set [12] and in data set [5] was more than 100 µM throughout. In addition, the CC50 was more than 100 µM in data set [7] and more than 125 µM in [13]. For the same compound, the MCC in [1], in data set [2], in data set [3] and in [11] was more than 100 µM in each case.

On to `CCOC(=O)C1=C(C)NC(=O)NC1c1ccc(N(C)C)cc1` (centres undefined), for which the EC50 in data set [6], in data set [8], in [4], in [9], in data set [12] and in data set [5] was more than 100 µM in each case. Also, the figures for the CC50 in [7] and in data set [13] were more than 100 µM and more than 125 µM, respectively. Also, the MCC is more than 100 µM in [1], more than 100 µM in data set [2], more than 100 µM in [3] and 100 µM in data set [11].

On to `CCOC(=O)C1=C(C)NC(=O)NC1c1cccs1` (centres undefined), for which the EC50 in [6], in [8], in data set [4], in [9], in [12] and in data set [5] was more than 100 µM each time. For the same compound, the figures for the CC50 in data set [7] and in data set [13] were more than 100 µM and more than 125 µM, respectively. Moreover, the MCC in data set [1], in data set [2], in data set [3] and in data set [11] was more than 100 µM throughout.

In the case of `CCOC(=O)C1=C(C)NC(=O)NC1c1ccc(OC)cc1` (centres undefined), the MCC in data set [1] and in data set [3] was more than 100 µM each time. Besides, the EC50 in [4] was more than 100 µM.

As to `CCOC(=O)C1=C(C)NC(=O)NC1c1ccc(Cl)cc1` (centres undefined), the MCC in [1], in data set [2] and in [3] was more than 100 µM throughout.

Consider `CCOC(=O)C1=C(C)NC(=O)NC1`, for which the EC50 in data set [6], in data set [8], in [4], in data set [9], in data set [12] and in [5] was more than 100 µM each time. In addition, the CC50 is more than 100 µM in [7] and more than 125 µM in data set [13]. For the same compound, the MCC in data set [1], in data set [2], in data set [3] and in data set [11] was more than 100 µM in each case.

With `COc1c(C)c2c(c(O)c1C/C=C(\C)CCC(=O)O)C(=O)OC2` [MYCOPHENOLIC ACID], the EC50 is 4 µM in data set [6]; 20 µM in data set [8]; 1.8 µM in data set [4]; more than 250 µM in data set [9]; 4 µM in data set [12]; 0.8 µM in [5]. Further, the MCC in data set [11] is more than 100 µM.

With `CCOC(=O)C1=C(C)NC(=O)NC1CC(C)C` (centres undefined), the EC50 in data set [6], in data set [8], in [4], in [9], in [12] and in [5] was more than 100 µM throughout. For the same compound, the half-maximal cytotoxic concentration (CC50) was more than 100 µM in data set [7] and more than 125 µM in data set [13]. In addition, the MCC in [1], in data set [2], in data set [3] and in [11] was more than 100 µM each time.
